Source: ChEMBL document CHEMBL4689842, “EUbOPEN Chemogenomics Library wave 1” (2021)

System: U2OS
Assay: Multiplex assay against U2OS
Format: toxicity, cell-based
Conditions: human
How it was run: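 Phenotypes for tubulin, mitochondrial mass and membrane permeability are expressed as per cents of healthy-nucleus cells. Cells were stained live at seeding with Hoechst33342, BioTracker Green Microtubule Cytoskeleton Dye, MitoTracker Red and Annexin V Alexa Fluor 680, then imaged after compound addition on a CQ1 microscope at 37°C and 5% CO2. Machine-learning gating in CellPathfinder separated Hoechst high-intensity objects from normal cells, divided normal cells by nuclear state (healthy, pyknosed, fragmented) and divided pyknosed cells into mitotic or apoptotic.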

[1] = 12 h, 1 µM, compound concentration 1 uM, replicate 1
[2] = 12 h, 1 µM, compound concentration 1 uM, replicate 2
[3] = 12 h, 10 µM, compound concentration 10 uM, replicate 1
[4] = 12 h, 10 µM, compound concentration 10 uM, replicate 2
[5] = 24 h, 1 µM, compound concentration 1 uM, replicate 1
[6] = 24 h, 1 µM, compound concentration 1 uM, replicate 2
[7] = 24 h, 10 µM, compound concentration 10 uM, replicate 1
[8] = 24 h, 10 µM, compound concentration 10 uM, replicate 2

How did the “Population Apoptotic (%)” value [1] turn out when `COC(=N)c1nc2ccc3ncnc(Nc4ccc(OC)cc4F)c3c2s1` was run?
The value was 36%.

What about the “Population Fragmented Nuclei (%)” value [1] of the same compound?
Its value is 9%.

What about the “Population Healthy Nuclei (%)” value [1] of the same compound?
Its value is 78%.

And the “Population Hoechst High Intensity Objects (%)” value [1]?
The value was 8%.

What about the “Population Membrane Permeable-Phenotype (%)” value [1] of the same compound?
The value was 17%.

And the “Population Mitochondria Different-Phenotype (%)” value [1]?
The value was 25%.

What about the “Population Mitotic Cells (%)” value [1] of the same compound?
Its value is 63%.

And the “Population Normal (%)” value [1]?
The value was 91%.

What about the “Population Pyknosed Nuclei (%)” value [1] of the same compound?
The value was 12%.

And the “Population Tubulin-Different-Phenotype (%)” value [1]?
The value was 27%.

What about the “Total Cell Count” value [1] of the same compound?
The value was 162.

And the “Population Apoptotic (%)” value [2]?
The value was 23%.

What about the “Population Fragmented Nuclei (%)” value [2] of the same compound?
Its value is 10%.

And the “Population Healthy Nuclei (%)” value [2]?
Its value is 75%.

And the “Population Hoechst High Intensity Objects (%)” value [2]?
The value was 6%.

And the “Population Membrane Permeable-Phenotype (%)” value [2]?
Its value is 16%.

And the “Population Mitochondria Different-Phenotype (%)” value [2]?
Its value is 30%.

And the “Population Mitotic Cells (%)” value [2]?
Its value is 76%.

And the “Population Normal (%)” value [2]?
Its value is 93%.

What about the “Population Pyknosed Nuclei (%)” value [2] of the same compound?
The value was 13%.

What about the “Population Tubulin-Different-Phenotype (%)” value [2] of the same compound?
Its value is 33%.

And the “Total Cell Count” value [2]?
The value was 110.

And the “Population Apoptotic (%)” value [3]?
The value was 37%.

And the “Population Fragmented Nuclei (%)” value [3]?
Its value is 2%.

What about the “Population Healthy Nuclei (%)” value [3] of the same compound?
Its value is 92%.

And the “Population Hoechst High Intensity Objects (%)” value [3]?
Its value is 1%.

What about the “Population Membrane Permeable-Phenotype (%)” value [3] of the same compound?
The value was 10%.

And the “Population Mitochondria Different-Phenotype (%)” value [3]?
The value was 19%.

And the “Population Mitotic Cells (%)” value [3]?
The value was 62%.

And the “Population Normal (%)” value [3]?
Its value is 98%.

And the “Population Pyknosed Nuclei (%)” value [3]?
The value was 5%.

What about the “Population Tubulin-Different-Phenotype (%)” value [3] of the same compound?
Its value is 25%.

And the “Total Cell Count” value [3]?
The value was 190.

What about the “Population Fragmented Nuclei (%)” value [4] of the same compound?
The value was 13%.

What about the “Population Healthy Nuclei (%)” value [4] of the same compound?
Its value is 77%.

And the “Population Hoechst High Intensity Objects (%)” value [4]?
The value was 13%.

And the “Population Membrane Permeable-Phenotype (%)” value [4]?
The value was 8%.

What about the “Population Mitochondria Different-Phenotype (%)” value [4] of the same compound?
Its value is 24%.

And the “Population Normal (%)” value [4]?
Its value is 86%.

What about the “Population Pyknosed Nuclei (%)” value [4] of the same compound?
Its value is 8%.

What about the “Population Tubulin-Different-Phenotype (%)” value [4] of the same compound?
The value was 32%.

What about the “Total Cell Count” value [4] of the same compound?
Its value is 179.

What about the “Population Apoptotic (%)” value [5] of the same compound?
Its value is 28%.

What about the “Population Fragmented Nuclei (%)” value [5] of the same compound?
Its value is 5%.

What about the “Population Healthy Nuclei (%)” value [5] of the same compound?
The value was 82%.

And the “Population Hoechst High Intensity Objects (%)” value [5]?
Its value is 5%.

And the “Population Membrane Permeable-Phenotype (%)” value [5]?
Its value is 17%.

And the “Population Mitochondria Different-Phenotype (%)” value [5]?
Its value is 22%.

And the “Population Mitotic Cells (%)” value [5]?
The value was 71%.

And the “Population Normal (%)” value [5]?
The value was 94%.

What about the “Population Pyknosed Nuclei (%)” value [5] of the same compound?
The value was 12%.

And the “Population Tubulin-Different-Phenotype (%)” value [5]?
The value was 44%.

What about the “Total Cell Count” value [5] of the same compound?
Its value is 219.

And the “Population Apoptotic (%)” value [6]?
Its value is 44%.

What about the “Population Fragmented Nuclei (%)” value [6] of the same compound?
Its value is 9%.

And the “Population Hoechst High Intensity Objects (%)” value [6]?
Its value is 8%.

And the “Population Membrane Permeable-Phenotype (%)” value [6]?
The value was 12%.

What about the “Population Mitochondria Different-Phenotype (%)” value [6] of the same compound?
Its value is 27%.

And the “Population Mitotic Cells (%)” value [6]?
The value was 55%.

And the “Population Normal (%)” value [6]?
Its value is 91%.

And the “Population Pyknosed Nuclei (%)” value [6]?
Its value is 7%.

And the “Population Tubulin-Different-Phenotype (%)” value [6]?
Its value is 39%.

What about the “Total Cell Count” value [6] of the same compound?
Its value is 118.

And the “Population Fragmented Nuclei (%)” value [7]?
The value was 1%.

What about the “Population Healthy Nuclei (%)” value [7] of the same compound?
The value was 96%.

What about the “Population Hoechst High Intensity Objects (%)” value [7] of the same compound?
The value was 1%.

And the “Population Membrane Permeable-Phenotype (%)” value [7]?
Its value is 7%.

And the “Population Mitochondria Different-Phenotype (%)” value [7]?
The value was 16%.

What about the “Population Normal (%)” value [7] of the same compound?
The value was 98%.

And the “Population Pyknosed Nuclei (%)” value [7]?
The value was 1%.

What about the “Population Tubulin-Different-Phenotype (%)” value [7] of the same compound?
The value was 28%.

What about the “Total Cell Count” value [7] of the same compound?
Its value is 264.

What about the “Population Apoptotic (%)” value [8] of the same compound?
The value was 75%.

And the “Population Fragmented Nuclei (%)” value [8]?
Its value is 11%.

What about the “Population Healthy Nuclei (%)” value [8] of the same compound?
The value was 85%.

What about the “Population Hoechst High Intensity Objects (%)” value [8] of the same compound?
The value was 7%.

And the “Population Membrane Permeable-Phenotype (%)” value [8]?
Its value is 10%.

What about the “Population Mitochondria Different-Phenotype (%)” value [8] of the same compound?
The value was 34%.

What about the “Population Mitotic Cells (%)” value [8] of the same compound?
The value was 25%.

What about the “Population Normal (%)” value [8] of the same compound?
Its value is 92%.

What about the “Population Pyknosed Nuclei (%)” value [8] of the same compound?
Its value is 3%.

And the “Population Tubulin-Different-Phenotype (%)” value [8]?
The value was 32%.

And the “Total Cell Count” value [8]?
The value was 222.
